What is called MIC is the least concentration at which growth counts as inhibited. Low values mean inhibition by little substance, high ones a need for much substance.

Common to all, as to test: MIC
What all share (type): cell-based
What all share (details): broth microdilution, 37 °C, 24 h
In general terms: In broth dilution the organism is exposed to a series of concentrations in liquid medium.

In experiment [1] the test system is P. aeruginosa ATCC 27853. Put shortly:
(§1)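 Strains were kept in TSB with 25% glycerol at −70 °C and grown aerobically on nutrient agar at 37 °C for 24 h. For MIC, test compound was diluted twofold (1–256 µg/mL) and ~10^6 cells/mL were added, followed by 37 °C for 24 h. MIC was read visually as 99% growth inhibition, with gentamycin as control. For MBC, non-turbid wells were plated on Mueller–Hinton agar for 24 h at 37 °C; MBC was the lowest concentration giving no colonies.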

Experiment [2] concerns S. aureus ATCC 29213. Put shortly:
as §1

For experiment [3], the system named is A. baumannii ATCC 19606. Put shortly: as §1

On to Gentamycin, for which the MIC is 2 mg/L in experiment [1], 1 mg/L in experiment [2] and 4 mg/L in experiment [3].

Values taken from paper PMC12480717 (Scientific Reports, 2025).
